Results published in ChEMBL document CHEMBL1764958, “Synthesis and biological evaluation of 3,7-diazabicyclo[4.3.0]nonan-8-ones as potential nootropic and analgesic drugs” (2011).
Active and inactive are the calls of the source. No cut-off for these calls is given here.

Tests used:
Mus musculus [1] = assay: Antiamnesic activity in ip dosed mouse assessed as reversal of scopolamine-induced amnesia after 20 mins by passive-avoidance test; assay type: functional; settings: for minimal effective dose: Mus musculus, ip, 20 min, read-out: MED
Mus musculus [2] = assay: Antiamnesic activity in mouse assessed as reversal of scopolamine-induced amnesia at 10 mg/kg, ip after 20 mins by passive-avoidance test; assay type: functional, organism-based; set-up: dose 10 mg/kg
Procedure, shortened: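 Mice; compounds dissolved in saline, given ip 20 min before the training session of the passive-avoidance test. Scopolamine injected immediately after punishment. Doses tested up to 10 mg/kg; activity read as reversal of scopolamine-induced amnesia at retention. Each value is the mean of 8-18 mice, compared against scopolamine-treated mice.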

Rattus norvegicus [3] = assay: Antihyperalgesic activity in rat assessed as reversal of oxaliplatin-induced mechanical hyperalgesia at 10 mg.kg, ip by paw pressure test; assay type: functional, organism-based
Procedure, shortened: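 Rats received oxaliplatin 2.4 mg/kg ip on 5 consecutive days each week, for 15 injections totalling 36 mg/kg. Mechanical hyperalgesia was then measured by the paw-pressure test after a single ip dose of 10 mg/kg. Pregabalin 30 mg/kg po served as reference.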

Rattus norvegicus [4] = assay: Antihyperalgesic activity in rat assessed as reversal of oxaliplatin-induced mechanical hyperalgesia at 50 to 100 mg.kg, iv by paw pressure test; assay type: functional
Mus musculus [5] = species on record: Mus musculus; assay: Antihyperalgesic activity against thermal hyperalgesia in saline treated mouse diabetic neuropathy model assessed as licking latency time after 30 mins by hot plate test (reference value: 18 +/- 1.5 sec)
Mus musculus [6] = species on record: Mus musculus; assay: Antihyperalgesic activity against thermal hyperalgesia in saline treated mouse diabetic neuropathy model assessed as licking latency time after 15 mins by hot plate test (reference value: 18.1 +/- 1.1 sec)
Mus musculus [7] = species on record: Mus musculus; assay: Antihyperalgesic activity against thermal hyperalgesia in saline treated mouse diabetic neuropathy model assessed as licking latency time after 45 mins by hot plate test (reference value: 17.8 +/- 1.5 sec)
Mus musculus [8] = species on record: Mus musculus; assay: Antihyperalgesic activity against thermal hyperalgesia in saline treated mouse diabetic neuropathy model assessed as licking latency time after 60 mins by hot plate test (reference value: 18.4 +/- 1.6 sec)
Mus musculus [9] = species on record: Mus musculus; assay: Antihyperalgesic activity against streptozotocin-induced thermal hyperalgesia in mouse diabetic neuropathy model assessed as licking latency time after 15 mins by hot plate test (reference value: 9.4 +/- 1.3 sec)
Mus musculus [10] = species on record: Mus musculus; assay: Antihyperalgesic activity against streptozotocin-induced thermal hyperalgesia in mouse diabetic neuropathy model assessed as licking latency time after 45 mins by hot plate test (reference value: 9.3 +/- 1.2 sec)
Mus musculus [11] = species on record: Mus musculus; assay: Antihyperalgesic activity against streptozotocin-induced thermal hyperalgesia in mouse diabetic neuropathy model assessed as licking latency time after 30 mins by hot plate test (reference value: 10.1 +/- 0.8 sec)
Mus musculus [12] = species on record: Mus musculus; assay: Antihyperalgesic activity against streptozotocin-induced thermal hyperalgesia in mouse diabetic neuropathy model assessed as licking latency time after 60 mins by hot plate test (reference value: 10.4 +/- 1.2 sec)

In the case of CC(=O)NC1CCN(S(=O)(=O)C(C)C)CC1, the minimal effective dose (Mus musculus [1]) is reported as 1 mg/kg.
CC(=O)NC1CCN(C(=O)c2ccccc2)CC1 gave a minimal effective dose (Mus musculus [1]) of 10 mg/kg.
For CC(C)S(=O)(=O)N1CC[C@@H]2NC(=O)C[C@@H]2C1, the Activity (Mus musculus [2]) was “inactive”.
In the case of O=C1CC2CN(S(=O)(=O)c3ccc(F)cc3)CCC2N1 (racemic; form 1), the Activity (Rattus norvegicus [3]) is reported as “Active”.
With O=C1CC2CN(S(=O)(=O)c3ccc(F)cc3)CCC2N1 (racemic; form 2) the Activity (Rattus norvegicus [3]) was “Active”.
With O=C1C[C@@H]2CN(S(=O)(=O)c3ccc(F)cc3)CC[C@@H]2N1 (relative stereo) the MED (Mus musculus [1]) was 0.1 mg/kg.
O=C1C[C@@H]2CN(C(=O)c3ccccc3)CC[C@@H]2N1 (relative stereo) showed a minimal effective dose (Mus musculus [1]) of 3 mg/kg.
With O=C1C[C@H]2CN(S(=O)(=O)c3ccc(F)cc3)CC[C@@H]2N1 (relative stereo) the MED (Mus musculus [1]) was 1 mg/kg.
O=C1C[C@H]2CN(C(=O)c3ccccc3)CC[C@@H]2N1 (relative stereo) was tested, and the minimal effective dose (Mus musculus [1]) was 3 mg/kg.
Compound CC(C)S(=O)(=O)N1CC[C@@H]2NC(=O)C[C@H]2C1 (relative stereo) has a minimal effective dose (Mus musculus [1]) of 10 mg/kg.
Compound O=C1C[C@@H]2CN(S(=O)(=O)c3ccc(F)cc3)CC[C@@H]2N1 (stereo in doubt; (+)-4) has an Activity (Rattus norvegicus [4]) of 75%.
Work on O=C1C[C@@H]2CN(S(=O)(=O)c3ccc(F)cc3)CC[C@@H]2N1 (stereo in doubt; (-)-4) yielded a minimal effective dose (Mus musculus [1]) of 0.1 mg/kg.
Work on O=C1C[C@H]2CN(S(=O)(=O)c3ccc(F)cc3)CC[C@@H]2N1 (stereo in doubt; (-)-7) yielded a minimal effective dose (Mus musculus [1]) of 1 mg/kg.
For O=C1O[C@H]([C@@H](O)CO)C(O)=C1O [ASCORBIC ACID], the Activity (Rattus norvegicus [4]) was 50%.
With O=C(O)CCCCC1CCSS1 (stereo not drawn) [LIPOIC ACID, ALPHA] the Activity (Rattus norvegicus [4]) was 50%.
NC(=O)CN1CCCC1=O [PIRACETAM] showed a minimal effective dose (Mus musculus [1]) of 30 mg/kg.
In the case of CC(=O)NC1CCN(S(=O)(=O)c2ccc(F)cc2)CC1 [SAPUNIFIRAM], the minimal effective dose (Mus musculus [1]) is reported as 0.01 mg/kg, the Activity (Rattus norvegicus [3]) is reported as “inactive” and the Time (Mus musculus [5]) is reported as 15.7 s. It also gave a Time (Mus musculus [6]) of 16.5 s, a Time (Mus musculus [7]) of 16.3 s and a Time (Mus musculus [8]) of 15.6 s. It also gave a Time (Mus musculus [9]) of 15.6 s, a Time (Mus musculus [10]) of 10.4 s and a Time (Mus musculus [11]) of 12.4 s. For the same compound, the Time (Mus musculus [12]) was 11.2 s.
